Test results from ChEMBL document CHEMBL4387760, “Synthesis of oxytocin derivatives lipidated via a carbonate or carbamate linkage as a long-acting therapeutic agent for social impairment-like behaviors” (Bioorg Med Chem, 2019).
pEC50: −log10 of the molar value. Active and inactive are the calls of the source. The calls are words filed in the database; no cut-off is given here.

How the values were obtained:
Mus musculus [1] = experiment: Improvement in paternal nurturing behavior in CD38 knock out Slc:ICR mouse sire model of autism spectrum disorder assessed as parental scores to retrieve pups by sires at 100 ng/100 g, ip administered as single dose measured after 30 mins by parental retrieval test (reference value: 0 +/- 0 No units); format: functional
[2] = target: T1, Oxytocin receptor (Homo sapiens) (UniProt P30559); experiment: Agonist activity at human OTR receptor expressed in HEK293 cells measured at 3 secs interval for 5 mins by fura-2/AM dye based micro spectrofluorometric method relative to OT; format: cell-based
T1 sequence (whole entry): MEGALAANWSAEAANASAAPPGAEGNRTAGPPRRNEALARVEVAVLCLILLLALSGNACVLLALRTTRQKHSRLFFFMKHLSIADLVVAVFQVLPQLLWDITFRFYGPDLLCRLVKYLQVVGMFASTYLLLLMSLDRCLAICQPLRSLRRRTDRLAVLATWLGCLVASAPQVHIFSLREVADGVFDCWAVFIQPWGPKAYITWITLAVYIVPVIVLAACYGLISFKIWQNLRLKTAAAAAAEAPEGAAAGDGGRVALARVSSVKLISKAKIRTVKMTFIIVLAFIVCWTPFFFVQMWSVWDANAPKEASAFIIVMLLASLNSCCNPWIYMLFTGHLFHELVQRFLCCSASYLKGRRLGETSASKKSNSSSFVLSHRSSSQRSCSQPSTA
In short: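 HEK-293 cells stably expressing human OTR (G418-selected) were loaded with fura-2/AM (final […] as printed) at 37 °C for 30 min, then washed in HEPES-buffered saline, pH 7.4. F340/F380 ratio was read every 3 s for 5 min at 37 °C, normalized to 10-s pre-application baseline, as % of maximal OT response. Three independent experiments, 20 cells per dish; EC50 derived.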

Vasopressin V1a receptor = Vasopressin V1a receptor (Homo sapiens, UniProt P37288); experiment: Agonist activity at human V1A receptor expressed in HEK293 cells assessed as intracellular calcium level measured at 3 secs interval for 5 mins by fura-2/AM dye based micro spectrofluorometric method; format: functional, cell-based
In short: (§1)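 HEK-293 cells stably expressing the receptor (G418-selected) were loaded with fura-2/AM for 30 min at 37 °C and washed in HEPES-buffered saline, pH 7.4. Fluorescence was read at 37 °C with 340/380 nm excitation, and F340/F380 was normalized to the 10 s baseline. Responses were expressed as % of the OT maximum (OTR) or the AVP maximum (V1A), with EC50 from 3 independent experiments at 20 cells/dish.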

Vasopressin V1b receptor = target: T2, Vasopressin V1b receptor (Homo sapiens, UniProt P47901); experiment: Agonist activity at human V1B receptor expressed in HEK293 cells assessed as intracellular calcium level measured at 3 secs interval for 5 mins by fura-2/AM dye based micro spectrofluorometric method; format: functional, cell-based
T2 sequence (P47901 whole entry): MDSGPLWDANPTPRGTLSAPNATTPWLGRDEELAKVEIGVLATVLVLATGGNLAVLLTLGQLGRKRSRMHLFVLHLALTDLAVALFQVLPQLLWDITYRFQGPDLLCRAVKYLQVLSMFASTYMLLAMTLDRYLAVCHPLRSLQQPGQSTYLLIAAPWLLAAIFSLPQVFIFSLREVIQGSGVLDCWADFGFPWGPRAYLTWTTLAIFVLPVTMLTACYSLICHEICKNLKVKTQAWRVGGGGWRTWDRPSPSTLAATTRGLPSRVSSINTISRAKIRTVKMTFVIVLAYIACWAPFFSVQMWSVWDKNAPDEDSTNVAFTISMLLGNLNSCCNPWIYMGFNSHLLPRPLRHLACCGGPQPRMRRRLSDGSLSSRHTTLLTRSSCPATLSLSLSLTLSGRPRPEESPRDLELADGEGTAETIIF

Mus musculus [3] = experiment: Improvement in paternal nurturing behavior in CD38 knock out Slc:ICR mouse sire model of autism spectrum disorder assessed as parental scores to retrieve pups by sires at 100 ng/100 g, ip administered as single dose measured after 24 hrs by parental retrieval test (reference value: 0 +/- 0 No units); format: functional
Oxytocin receptor = target: T3, Oxytocin receptor (Homo sapiens, UniProt P30559); experiment: Agonist activity at human OTR receptor expressed in HEK293 cells assessed as intracellular calcium level measured at 3 secs interval for 5 mins by fura-2/AM dye based micro spectrofluorometric method; format: functional, cell-based; in short: as §1
T3 sequence (P30559 whole entry): T1 sequence (whole entry)

Mus musculus [4] = experiment: Improvement in paternal nurturing behavior in CD38 knock out Slc:ICR mouse sire model of autism spectrum disorder assessed as increase in parental scores to retrieve pups by sires at 100 ng/100 g, ip administered as single dose measured after 12 hrs by parental retrieval test; format: functional, organism-based
In short: (§2)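 This time-course test used CD38KOCC sires (Slc:ICR) paired with females. Each received a single ip dose of 100 ng/100 g body weight in PBS, with PBS as vehicle control. Paternal pup-retrieval scores were recorded at successive times after injection, including 6, 12, 24 and 48 h. Treatment effects were analysed by two-way ANOVA.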

Mus musculus [5] = experiment: Improvement in paternal nurturing behavior in CD38 knock out Slc:ICR mouse sire model of autism spectrum disorder assessed as increase in parental scores to retrieve pups by sires at 100 ng/100 g, ip administered as single dose measured after 24 hrs by parental retrieval test; format: functional, organism-based
Mus musculus [6] = experiment: Improvement in paternal nurturing behavior in CD38 knock out Slc:ICR mouse sire model of autism spectrum disorder assessed as increase in parental scores to retrieve pups by sires at 100 ng/100 g, ip administered as single dose measured after 48 hrs by parental retrieval test; format: functional, organism-based; in short: as §2
Mus musculus [7] = experiment: Improvement in paternal nurturing behavior in CD38 knock out Slc:ICR mouse sire model of autism spectrum disorder assessed as parental scores to retrieve pups by sires at 100 ng/100 g, ip administered as single dose measured after 6 hrs by parental retrieval test; format: functional, organism-based; in short: as §2

Sequence of Vasopressin V1a receptor (P37288 whole entry): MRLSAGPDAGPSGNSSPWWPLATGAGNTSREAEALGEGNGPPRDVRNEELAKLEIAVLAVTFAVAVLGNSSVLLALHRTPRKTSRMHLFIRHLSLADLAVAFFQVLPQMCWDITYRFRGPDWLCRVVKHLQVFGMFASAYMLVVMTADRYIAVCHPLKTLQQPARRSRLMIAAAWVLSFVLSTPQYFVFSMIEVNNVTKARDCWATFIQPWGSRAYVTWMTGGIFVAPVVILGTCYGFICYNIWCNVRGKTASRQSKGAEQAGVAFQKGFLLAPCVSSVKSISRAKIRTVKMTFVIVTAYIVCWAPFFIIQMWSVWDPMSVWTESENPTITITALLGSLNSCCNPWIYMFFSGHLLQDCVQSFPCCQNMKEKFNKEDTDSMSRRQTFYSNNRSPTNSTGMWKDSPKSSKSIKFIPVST

| Emax [2] [%] | SMILES | Activity (Mus musculus [1]) | pEC50 (Vasopressin V1a receptor) | pEC50 (Vasopressin V1b receptor) | Activity (Mus musculus [3]) | pEC50 (Oxytocin receptor) | Activity (Mus musculus [4]) | Activity (Mus musculus [5]) | Activity (Mus musculus [6]) | Activity (Mus musculus [7]) |
| --- | --- | --- | --- | --- | --- | --- | --- | --- | --- | --- |
| 15.3 | CCCCCCCCCCCCCCCC(=O)N[C@H]1CSSC[C@@H](C(=O)N2CCC[C@H]2C(=O)N[C@@H](CC(C)C)C(=O)NCC(N)=O)NC(=O)[C@H](CC(N)=O)NC(=O)[C@H](CCC(N)=O)NC(=O)[C@H]([C@@H](C)CC)NC(=O)[C@H](Cc2ccc(OC(=O)OCCCCCCCCCCCCCC)cc2)NC1=O | 6.8 | < 4.00 | < 4.00 | 3.1 | – | – | – | – | – |
| – | CCCCCCCCCCCCCCCNC(=O)Oc1ccc(C[C@@H]2NC(=O)[C@@H](NC(=O)CCCCCCCCCCCCCCC)CSSC[C@@H](C(=O)N3CCC[C@H]3C(=O)N[C@@H](CC(C)C)C(=O)NCC(N)=O)NC(=O)[C@H](CC(N)=O)NC(=O)[C@H](CCC(N)=O)NC(=O)[C@H]([C@@H](C)CC)NC2=O)cc1 | 2 | < 4.00 | < 4.00 | 3.1 | < 5.00 | – | – | – | – |
| 0 | CCCCCCCCCCCCCCCCOC(=O)Oc1ccc(C[C@@H]2NC(=O)[C@@H](NC(=O)CCCCCCCCCCCCCCC)CSSC[C@@H](C(=O)N3CCC[C@H]3C(=O)N[C@@H](CC(C)C)C(=O)NCC(N)=O)NC(=O)[C@H](CC(N)=O)NC(=O)[C@H](CCC(N)=O)NC(=O)[C@H]([C@@H](C)CC)NC2=O)cc1 | 2 | < 4.00 | < 4.00 | 5.2 | < 4.00 | Active | Active | inactive | – |
| – | CC[C@H](C)[C@@H]1NC(=O)[C@H](Cc2ccc(O)cc2)NC(=O)[C@@H](N)CSSC[C@@H](C(=O)N2CCC[C@H]2C(=O)N[C@@H](CC(C)C)C(=O)NCC(N)=O)NC(=O)[C@H](CC(N)=O)NC(=O)[C@H](CCC(N)=O)NC1=O [OXYTOCIN] | 5.3 | – | – | 0 | – | – | – | – | inactive |
| 0 | CCCCCCCCCCCCCCCOC(=O)Oc1ccc(C[C@@H]2NC(=O)[C@@H](NC(=O)CCCCCCCCCCCCCCC)CSSC[C@@H](C(=O)N3CCC[C@H]3C(=O)N[C@@H](CC(C)C)C(=O)NCC(N)=O)NC(=O)[C@H](CC(N)=O)NC(=O)[C@H](CCC(N)=O)NC(=O)[C@H]([C@@H](C)CC)NC2=O)cc1 | 3.9 | < 4.00 | < 4.00 | 2.9 | < 4.00 | – | – | – | – |

| SMILES | Emax [2] [%] | Activity (Mus musculus [1]) | pEC50 (Vasopressin V1a receptor) | pEC50 (Vasopressin V1b receptor) | Activity (Mus musculus [3]) | pEC50 (Oxytocin receptor) | Activity (Mus musculus [4]) | Activity (Mus musculus [5]) | Activity (Mus musculus [6]) | Activity (Mus musculus [7]) |
| --- | --- | --- | --- | --- | --- | --- | --- | --- | --- | --- |
| CCCCCCCCCCCCCCCCNC(=O)Oc1ccc(C[C@@H]2NC(=O)[C@@H](NC(=O)CCCCCCCCCCCCCCC)CSSC[C@@H](C(=O)N3CCC[C@H]3C(=O)N[C@@H](CC(C)C)C(=O)NCC(N)=O)NC(=O)[C@H](CC(N)=O)NC(=O)[C@H](CCC(N)=O)NC(=O)[C@H]([C@@H](C)CC)NC2=O)cc1 | 0 | 1.9 | < 4.00 | < 4.00 | 3.4 | < 4.00 | – | – | – | – |
| CCCCCCCCCCCCCCCC(=O)N[C@H]1CSSC[C@@H](C(=O)N2CCC[C@H]2C(=O)N[C@@H](CC(C)C)C(=O)NCC(N)=O)NC(=O)[C@H](CC(N)=O)NC(=O)[C@H](CCC(N)=O)NC(=O)[C@H]([C@@H](C)CC)NC(=O)[C@H](Cc2ccc(OC(=O)NCCCCCCCCCCCCCC)cc2)NC1=O | 0 | 3.3 | < 4.00 | < 4.00 | 3.6 | < 4.00 | – | – | – | – |
